Measured values published in ChEMBL document CHEMBL3994569, “Synthesis, anti-varicella-zoster virus and anti-cytomegalovirus activity of quinazoline-2,4-diones containing isoxazolidine and phosphonate substructures” (Eur J Med Chem, 2017).

Tests used:
[1] = Cytotoxicity against HEL cells infected with Varicella-Zoster virus assessed as alteration in cell morphology by microscopic method; assay type: cell-based; settings: human, HEL cells infected with Varicella-Zoster virus
In short: (§1)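 In the HEL cultures used for the antiviral assays, cell morphology was examined microscopically across varying compound concentrations. MCC is the minimum concentration causing a microscopically detectable alteration of cell morphology.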

[2] = system: HMEC-1; experiment: Anti-proliferative activity against HMEC1 cells by coulter counter method; assay type: ADME, cell-based, Homo sapiens; settings: Homo sapiens, HMEC-1
In short: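 HMEC-1 cells at 300,000–500,000 cells/mL, mixed 1:1 by volume with serial dilutions of test compound, incubated at 37 °C. Cell number counted by Coulter counter.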

[3] = system: CCRF-CEM; experiment: Anti-proliferative activity against human CEM cells measured after 72 hrs by coulter counter method; assay type: ADME, cell-based; settings: Homo sapiens, CCRF-CEM, 72 h
In short: (§2)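 Cells at 300,000–500,000 cells/mL, combined 1:1 by volume with compound dilutions, incubated at 37 °C: L1210 for two days, CEM for three days, HeLa for four days. Cells counted by Coulter counter.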

[4] = system: Human alphaherpesvirus 3; experiment: Antiviral activity against thymidine kinase deficient Varicella-Zoster virus 07-1 infected in HEL cells assessed as reduction in virus plaque formation; assay type: functional, cell-based; settings: Human alphaherpesvirus 3, 07-1, HEL
In short: (§3)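 Confluent HEL fibroblast cultures were infected with VZV at an input of 100 PFU and incubated with varying compound concentrations. Plaques were counted once plaque formation was complete in untreated infected controls.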

[5] = system: HeLa; experiment: Anti-proliferative activity against human HeLa cells measured after 4 days by coulter counter method; assay type: ADME, cell-based; settings: Homo sapiens, HeLa, 96 h; in short: as §2
[6] = system: Cytomegalovirus; experiment: Antiviral activity against Cytomegalovirus Davis infected in HEL cells assessed as reduction in virus plaque formation; assay type: functional, cell-based; settings: Human betaherpesvirus 5, Davis, HEL
In short: (§4)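 Confluent HEL fibroblast cultures infected with 100 PFU of HCMV and kept with varying compound concentrations. Plaques scored once plaque formation was complete in untreated infected controls.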

[7] = system: Cytomegalovirus; experiment: Antiviral activity against Cytomegalovirus AD169 infected in HEL cells assessed as reduction in virus plaque formation; assay type: functional, cell-based; settings: Human betaherpesvirus 5, AD169, HEL; in short: as §4
[8] = Cytotoxicity against HEL cells infected with Cytomegalovirus assessed as alteration in cell morphology by microscopic method; assay type: cell-based; settings: human, HEL cells infected with Cytomegalovirus; in short: as §1
[9] = system: HEL; experiment: Cytotoxicity against HEL cells infected with Varicella-Zoster virus assessed as growth inhibition; assay type: cell-based; settings: human, hel
[10] = system: L1210; experiment: Anti-proliferative activity against mouse L1210 cells measured after 48 hrs by coulter counter method; assay type: ADME, cell-based; settings: Mus musculus, L1210, 48 h; in short: as §2
[11] = system: Human alphaherpesvirus 3; experiment: Antiviral activity against thymidine kinase expressing Varicella-Zoster virus OKA infected in HEL cells assessed as reduction in virus plaque formation; assay type: functional, cell-based, strain Oka vaccine; settings: Human alphaherpesvirus 3, strain Oka vaccine, HEL; in short: as §3
[12] = Cytotoxicity against virus infected HEL cells assessed as alteration in cell morphology by microscopic method; assay type: cell-based; settings: human; in short: as §1

| Structure (SMILES) | MCC [1] | IC50 [2] | IC50 [3] | EC50 [4] | IC50 [5] | EC50 [6] | EC50 [7] | MCC [8] | CC50 [9] | IC50 [10] | EC50 [11] | MCC [12] |
| --- | --- | --- | --- | --- | --- | --- | --- | --- | --- | --- | --- | --- |
| CCOP(=O)(OCC)[C@@H]1C[C@@H](Cn2c(=O)n(C(=O)c3cccc(F)c3)c(=O)c3ccccc32)ON1Cc1ccccc1 (relative stereo) | 100 µM | > 250 µM | 224 µM | 8.5 µM | > 250 µM | > 20 µM | > 20 µM | 20 µM | 9.8 µM | 170 µM | 8.7 µM |  |
| CCOP(=O)(OCC)[C@H]1C[C@@H](Cn2c(=O)n(Cc3ccccc3F)c(=O)c3ccccc32)ON1C (relative stereo) | > 100 µM | ≥ 250 µM | 181 µM | > 100 µM | 128 µM | 100 µM | > 100 µM | 100 µM |  | 203 µM | 58.5 µM |  |
| CCOP(=O)(OCC)[C@@H]1C[C@@H](Cn2c(=O)n(C(=O)c3ccc(F)cc3)c(=O)c3ccccc32)ON1Cc1ccccc1 (relative stereo) | 100 µM | ≥ 250 µM | 170 µM | 8.3 µM |  | > 20 µM | > 20 µM | 20 µM | 12.7 µM | 123 µM | 7.5 µM |  |
| CCOP(=O)(OCC)[C@@H]1C[C@@H](Cn2c(=O)n(Cc3cccc(F)c3)c(=O)c3ccccc32)ON1C (relative stereo) | > 100 µM | 152 µM | 100 µM | > 100 µM | 88 µM | 63.1 µM | 76.5 µM | > 100 µM |  | 132 µM | 55.7 µM |  |
| CCOP(=O)(OCC)[C@@H]1C[C@@H](Cn2c(=O)n(Cc3ccc(F)cc3)c(=O)c3ccccc32)ON1C (relative stereo) | 10 µM | 158 µM | 93 µM | > 20 µM | 82 µM | 100 µM | > 100 µM | 100 µM |  | 126 µM | 66.9 µM |  |
| CCOP(=O)(OCC)[C@H]1C[C@@H](Cn2c(=O)n(C(=O)c3ccc(F)cc3)c(=O)c3ccccc32)ON1C (relative stereo) | > 100 µM | > 250 µM | > 250 µM | 24.5 µM | > 250 µM | > 20 µM | > 20 µM | 100 µM |  |  | 26.2 µM |  |
| CCOP(=O)(OCC)[C@@H]1C[C@@H](Cn2c(=O)n(C(=O)c3ccccc3F)c(=O)c3ccccc32)ON1C (relative stereo) | > 100 µM |  | > 250 µM | 34.2 µM |  | 66.9 µM | > 20 µM | 100 µM |  |  | 36.6 µM |  |
| CCOP(=O)(OCC)[C@@H]1C[C@@H](Cn2c(=O)n(C(=O)c3cccc(F)c3)c(=O)c3ccccc32)ON1C (relative stereo) | > 100 µM | > 250 µM | > 250 µM | 15 µM |  | > 20 µM | > 20 µM | 100 µM | 16.5 µM | 228 µM | 16.7 µM |  |
| CCOP(=O)(OCC)[C@@H]1C[C@@H](Cn2c(=O)n(Cc3ccccc3)c(=O)c3ccccc32)ON1C (relative stereo) | 100 µM | 235 µM | 124 µM | > 20 µM | 119 µM | > 100 µM | > 100 µM | 100 µM |  | 141 µM | > 20 µM |  |
| CCOP(=O)(OCC)[C@@H]1C[C@@H](Cn2c(=O)n(C(=O)c3ccccc3)c(=O)c3ccccc32)ON1Cc1ccccc1 (relative stereo) | 100 µM |  | ≥ 250 µM | > 20 µM | > 250 µM | > 20 µM | > 20 µM | 100 µM | 28.9 µM | 154 µM | 8.5 µM |  |
| Nc1nc2c(ncn2COCCO)c(=O)[nH]1 [ACYCLOVIR] | > 440 µM |  |  |  |  |  |  |  |  |  |  | > 250 µM |
| O=c1[nH]cc(F)c(=O)[nH]1 [FLUOROURACIL] |  |  |  |  |  |  |  |  |  | 0.33 µM |  |  |
| NC(=O)c1ncn([C@@H]2O[C@H](CO)[C@@H](O)[C@H]2O)n1 [RIBAVIRIN] |  |  |  |  |  |  |  |  |  |  |  | ≥ 250 µM |
